This note sets out measurements from ChEMBL document CHEMBL1135596, “Synthesis and evaluation of indenopyrazoles as cyclin-dependent kinase inhibitors. 2. Probing the indeno ring substituent pattern” (J Med Chem, 2002).

In one experiment the test system is AG1523. Nature of the experiment: Toxicity tested against normal human fibroblast cell line (AG1523). The class given is functional, cell-based. A digest of the protocol:
(§1)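 Sulforhodamine B growth assay. HCT116 colon carcinoma or AG1523 normal fibroblasts were seeded in McCoy's 5A with 5% FBS, at a density allowing 3-5 doublings. Incubation was 5 days (HCT116) or 6 days (AG1523) at 37 °C, 5% CO2. Cells were fixed with cold TCA, stained with 0.4% SRB, and dye was dissolved in 10 mM Tris base; OD read at 570 nm.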

Experiment [1] concerns the target T1, Cyclin-dependent kinase 2/cyclin E (Homo sapiens, UniProt P24941). Briefly: Compound was evaluated for inhibition of Cyclin-dependent kinase 2-cyclin E. The class given is protein-complex assay. A digest of the protocol:
(§2)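 CDK2/his-cyclin E in 50 mM Tris-HCl pH 7.6, 10 mM MgCl2, 10% DMSO, 1 mM DTT, 50 µM ATP, 0.05 µCi [γ-32P]ATP, 6 µM GST-Rb. Incubated at room temperature, stopped with cold PBS containing 100 mM EDTA, 10 mM ATP, BSA and NP40. 32P incorporation into Rb measured; IC50 by fit of v/vo to [I] with slope factor.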

Experiment [2] addresses T2, Cyclin-dependent kinase 4/cyclin D1 (Homo sapiens, UniProt P11802). Nature of the experiment: Compound was evaluated for 50% inhibition of Cyclin-dependent kinase 4-cyclin D1. The experiment is classed as protein-complex assay. The method in brief:
(§3)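 CDK4/cyclin D1 from extracts of co-expressing cells; 50 mM Tris-HCl pH 7.6, 10 mM MgCl2, 10% DMSO, 1 mM DTT, 50 µM ATP with [γ-32P]ATP, 6 µg GST-Rb (Rb aa 378-928). Started with 4 units enzyme, 15 min at room temperature, stopped with EDTA/ATP buffer. Labeled GST-Rb captured on GSH-Sepharose and counted by scintillation. IC50 from fit of v/vo versus [I] with slope term.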

Experiment [3] concerns HCT-116. Nature of the experiment: Toxicity tested against transformed human colon cancer cell line (HCT116). The class given is functional, cell-based. A digest of the protocol:
as §1

The subject of experiment [4] is HCT-116. Briefly: Effect of serum protein binding on inhibition of transformed cell line(PB HCT116) proliferation. The conditions noted are these: Homo sapiens. The class given is functional, cell-based. The method in brief:
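HCT116 cells were grown as in the SRB assay, with 45 mg/mL human serum albumin plus 1 mg/mL α1-acid glycoprotein added together with graded compound. Growth was read out by MTT: 1 mg/mL solution added, 4 h at 37 °C. Formazan was solubilized in 0.04 N HCl/isopropanol and absorbance read at 570 nm against a 630 nm reference.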

The target of experiment [5] is T1, Cyclin-dependent kinase 2/cyclin E. Briefly: Inhibition of Cyclin-dependent kinase 2-cyclin E. The class given is protein-complex assay. The method in brief: as §2
Experiment [6] has as its target T2, Cyclin-dependent kinase 4/cyclin D1. Briefly: Inhibition of Cyclin-dependent kinase 4-cyclin D1. The class given is protein-complex assay. The method in brief: as §3

T2 sequence (P11802 whole entry, the tested form may be a part): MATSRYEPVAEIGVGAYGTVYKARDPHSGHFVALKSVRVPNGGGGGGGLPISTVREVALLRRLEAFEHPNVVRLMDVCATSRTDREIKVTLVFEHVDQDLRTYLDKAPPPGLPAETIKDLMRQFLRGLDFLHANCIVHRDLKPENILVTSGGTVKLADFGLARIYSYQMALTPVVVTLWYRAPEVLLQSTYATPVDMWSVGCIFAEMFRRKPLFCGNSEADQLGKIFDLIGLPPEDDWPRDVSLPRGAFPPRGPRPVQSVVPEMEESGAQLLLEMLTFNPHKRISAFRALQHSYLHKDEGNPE
T2 sequence (P24385 whole entry, further chain, the tested form may be a part): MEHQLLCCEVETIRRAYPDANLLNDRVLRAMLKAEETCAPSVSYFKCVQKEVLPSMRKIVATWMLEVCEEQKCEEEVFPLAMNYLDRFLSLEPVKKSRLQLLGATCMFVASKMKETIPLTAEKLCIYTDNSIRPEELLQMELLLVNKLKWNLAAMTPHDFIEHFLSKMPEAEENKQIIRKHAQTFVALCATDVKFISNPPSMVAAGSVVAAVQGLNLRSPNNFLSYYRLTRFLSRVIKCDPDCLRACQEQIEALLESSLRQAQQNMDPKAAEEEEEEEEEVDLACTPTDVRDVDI

Consider `COc1ccc(-c2[nH]nc3c2C(=O)c2c(NC(N)=O)cccc2-3)cc1`, for which the IC50 in the experiment with AG1523 was determined as 413 nM; in experiment [1], 7 nM; in experiment [2] it was 66 nM; in the experiment with HCT-116 [3], 57 nM; in the experiment with HCT-116 [4], 3200 nM.

Take `COc1ccc(-c2[nH]nc3c2C(=O)c2c(NC(=O)CN4CCNCC4)cccc2-3)cc1`: the IC50 was 33 nM in experiment [1] and 113 nM in experiment [2].

As to `COc1ccc(-c2[nH]nc3c2C(=O)c2c(NC(=O)CN4CCN(C)CC4)cccc2-3)cc1`, the values for the IC50 in experiment [1] and in experiment [2] were 12 nM and 125 nM, respectively.

As to `COc1ccc(CNC(=O)Nc2cccc3c2C(=O)c2c(-c4ccc(OC)cc4)n[nH]c2-3)cc1`, the IC50 is 180 nM in experiment [1] and over 1100 nM in experiment [2].

As to `COc1ccc(-c2[nH]nc3c2C(=O)c2c(NC(=O)Nc4ccccc4)cccc2-3)cc1`, the half-maximal inhibitory concentration (IC50) in experiment [1] came to 32 nM; in experiment [2] it was 877 nM.

As to `COc1ccc(-c2[nH]nc3c2C(=O)c2c(NC(=O)NCc4ccncc4)cccc2-3)cc1`, the half-maximal inhibitory concentration (IC50) in the experiment with AG1523 was over 24000 nM; in experiment [1], 29 nM; in experiment [2] it was 1150 nM; in the experiment on HCT-116 [3], 378 nM; in the experiment with HCT-116 [4] it was over 58000 nM.

As for `COc1ccc(-c2[nH]nc3c2C(=O)c2c(O)cccc2-3)cc1`, the half-inhibitory concentration (IC50) in experiment [1] came out at 5200 nM; in experiment [2], 20000 nM.

As to `COc1ccc(-c2[nH]nc3c2C(=O)c2c(NC(=O)CN4CCC(CN)CC4)cccc2-3)cc1`, the IC50 amounted to 600 nM in the experiment with AG1523, 12 nM in experiment [1], 20 nM in experiment [2] and 70 nM with HCT-116 [3].

Consider `COc1ccc(-c2[nH]nc3c2C(=O)c2ccncc2-3)cc1`, for which the IC50 in experiment [1] is 4700 nM; in experiment [2], 34500 nM.

In the case of `COc1ccc(-c2[nH]nc3c2C(=O)c2c(NC(=O)CN4CCOCC4)cccc2-3)cc1`, the IC50 in experiment [1] stood at 21 nM; in experiment [2] it was 195 nM.

Turning to `COc1ccc(-c2c3c(nn2-c2ccccc2)-c2ccccc2C3=O)cc1`, the IC50 in experiment [1] was over 280000 nM; in experiment [2], over 200000 nM.

Take `COc1ccc(-c2[nH]nc3c2C(=O)c2c(NC(=O)CN(C)C)cccc2-3)cc1`: the IC50 in experiment [1] turned out to be 44 nM; in experiment [2] it was 900 nM.

For `COc1ccc(-c2[nH]nc3c2C(=O)c2c(NC(=O)NN4CCOCC4)cccc2-3)cc1`, the 50% inhibitory concentration (IC50) in the experiment with AG1523 was 950 nM; in experiment [1] it was 18 nM; in experiment [2], 12 nM; in the experiment with HCT-116 [3] it was 20 nM; with HCT-116 [4] it was 622 nM.

Take `COc1ccc(-c2c3c(nn2C)-c2ccccc2C3=O)cc1`: the IC50 in experiment [1] and in experiment [2] was over 340000 nM in each case.

On to `COc1ccc(-c2[nH]nc3c2C(=O)c2c(NC(=O)CN4CCCCC4)cccc2-3)cc1`, for which the IC50 is 185 nM in experiment [1] and over 1000 nM in experiment [2].

Turning to `CCCCNC(=O)Nc1cccc2c1C(=O)c1c(-c3ccc(OC)cc3)n[nH]c1-2`, the IC50 in experiment [1] was determined as 84 nM; in experiment [2] it was 780 nM.

As to `COc1ccc(-c2[nH]nc3c2C(=O)c2c(NC(=O)CN4CCN(C(=N)N)CC4)cccc2-3)cc1`, the IC50 in experiment [1] is 7 nM; in experiment [2] it was 26 nM; with HCT-116 [3] it was over 900 nM.

Take `COc1ccc(-c2[nH]nc3c2C(=O)c2c(NC(=O)CN4CCC(C(N)=O)CC4)cccc2-3)cc1`: the figures for the IC50 (with AG1523; in experiment [1]; in experiment [2]) were 400 nM, 8 nM and 76 nM, respectively.

On to `COc1ccc(-c2[nH]nc3c2C(=O)c2c(NC(=O)NN4CCCC4)cccc2-3)cc1`, for which the figures for the IC50 in experiment [1] and in experiment [2] were 15 nM and 12 nM, respectively.

In the case of `COc1ccc(-c2[nH]nc3c2C(=O)c2c(NC(=O)NCc4ccccc4)cccc2-3)cc1`, the IC50 in experiment [1] came to 95 nM; in experiment [2], 307 nM.

For `COc1ccc(-c2[nH]nc3c2C(=O)c2c(N)cccc2-3)cc1`, the half-maximal inhibitory concentration (IC50) worked out at 8400 nM in experiment [1] and 23000 nM in experiment [2].

Consider `CCNCC(=O)Nc1cccc2c1C(=O)c1c-2n[nH]c1-c1ccc(OC)cc1`, for which the IC50 in experiment [1] came out at 130 nM; in experiment [2] it was 917 nM.

In experiment [2], `COc1ccc(-c2[nH]nc3c2C(=O)c2cc(Cl)c(Cl)cc2-3)cc1` displayed an IC50 of 55500 nM.

Turning to `COc1ccc(-c2[nH]nc3c2C(=O)c2c(NC(=O)N(C)Cc4ccccc4)cccc2-3)cc1`, the IC50 in experiment [1] and in experiment [2] was over 2300 nM in each case.

For the molecule `COc1ccc(-c2[nH]nc3c2C(=O)c2c(NC(=O)NN(C)C)cccc2-3)cc1`, the IC50 with AG1523 came out at 385 nM; in experiment [5] it was 5 nM; in experiment [6], 21 nM; in the experiment with HCT-116 [3], 28 nM; with HCT-116 [4], 1240 nM.

Consider `COc1ccc(-c2[nH]nc3c2C(=O)c2c(NC(=O)CN4CCN(C(N)=O)CC4)cccc2-3)cc1`, for which the IC50 with AG1523 is over 400 nM; in experiment [1], 8 nM; in experiment [2] it was 64 nM; in the experiment on HCT-116 [3], 47 nM; with HCT-116 [4], over 5200 nM.

As for `COc1ccc(-c2[nH]nc3c2C(=O)c2c(NC(=O)NN4CCCCC4)cccc2-3)cc1`, the values for the IC50 in experiment [1] and in experiment [2] were 22 nM and 12 nM, respectively.

Turning to `COc1ccc(-c2[nH]nc3c2C(=O)c2c(NC(=O)NN4CCN(C)CC4)cccc2-3)cc1`, the IC50 was determined as 85 nM in the experiment on AG1523, 12 nM in experiment [1], 9 nM in experiment [2] and 15 nM in the experiment on HCT-116 [3].

As for `COc1ccc(-c2[nH]nc3c2C(=O)c2cccnc2-3)cc1`, the IC50 in experiment [2] is over 361000 nM.

`COc1ccc(-c2[nH]nc3c2C(=O)c2c(NC(=O)CN4CCSCC4)cccc2-3)cc1`: the IC50 is 54 nM in experiment [1] and over 500 nM in experiment [2].

Take `CCN(CC)C(=O)Nc1cccc2c1C(=O)c1c(-c3ccc(OC)cc3)n[nH]c1-2`: the IC50 in experiment [1] and in experiment [2] was over 1300 nM throughout.

For `COc1ccc(-c2[nH]nc3c2C(=O)c2cc(N)ccc2-3)cc1`, the results for the IC50 in experiment [1] and in experiment [2] were 210000 nM and 108000 nM, respectively.

As for `COc1ccc(-c2[nH]nc3c2C(=O)c2c(NC(=O)CN)cccc2-3)cc1`, the values for the IC50 in experiment [1] and in experiment [2] were over 720 nM and over 1400 nM, respectively.

Turning to `COc1ccc(-c2[nH]nc3c2C(=O)c2c(NC(=O)CN4CCC(CO)CC4)cccc2-3)cc1`, the IC50 in experiment [1] came to 11 nM; in experiment [2], 82 nM.

On to `COc1ccc(-c2[nH]nc3c2C(=O)c2cc(O)ccc2-3)cc1`, for which, in experiment [2], it took 21500 nM to reach half-maximal inhibition (IC50). In other words, the double-digit micromolar range.
